Our source for the inhibition and EC50 values is ChEMBL document CHEMBL1770104, “Design, synthesis and antifungal activities of novel pyrrole alkaloid analogs” (Eur J Med Chem, 2011).

Values after ≈ are worked out from the molar mass of the structure shown. A value given as a limit tells only on which side of the number the result lay.

Broadly, the inhibition is how much of the control response was suppressed. The low end stands for a weak effect, the high end for a strong effect. As a reminder, the EC50 is the concentration that produces a half-maximal response. The low end stands for greater potency, the high end for weaker potency.

Assay [1] has as its system Alternaria solani. Description: Antimicrobial activity against Alternaria solani at 50 ug/mL by mycelium growth rate method. It is filed as functional. The method in brief:
(§1)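 Mycelium growth-rate assay with anthranilamide and fenpiclonil as controls. Colony diameter is measured once the mycelia have grown completely, and the inhibition rate is calculated from the diameters by formula.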

Assay [2] deals with Mycosphaerella arachidis. Description: Antimicrobial activity against Cercospora arachidicola at 50 ug/mL by mycelium growth rate method. The assay is classed as functional. The method in brief: as §1
The subject of assay [3] is Fusarium. Description: Antimicrobial activity against Fusarium […] at 50 ug/mL by mycelium growth rate method. The assay is classed as functional. The essentials: as §1
For assay [4], the system named is Fusarium graminearum. Kind of assay: Antimicrobial activity against Gibberella zeae at 50 ug/mL by mycelium growth rate method. The assay is classed as functional. The method in brief: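 Mycelium growth rate assay with anthranilamide and fenpiclonil as controls. Once mycelia had grown completely, the mycelial diameter was measured and the inhibition rate was calculated from it by formula.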

Assay [5] deals with Botryosphaeria berengeriana. Kind of assay: Antimicrobial activity against Physalospora piricola at 50 ug/mL by mycelium growth rate method. The assay is classed as functional. The essentials: as §1
The subject of assay [6] is Alternaria solani. Kind of assay: Antimicrobial activity against Alternaria solani by mycelium growth rate method. It is filed as functional, organism-based. The method in brief:
as §1

The test system of assay [7] is Mycosphaerella arachidis. Description: Antimicrobial activity against Cercospora arachidicola by mycelium growth rate method. It is filed as functional, organism-based. The essentials:
as §1

For assay [8], the system named is Fusarium. Description: Antimicrobial activity against Fusarium […] by mycelium growth rate method. The assay is classed as functional, organism-based. The essentials:
as §1

In assay [9] the test system is Fusarium graminearum. Kind of assay: Antimicrobial activity against Gibberella zeae by mycelium growth rate method. The assay is classed as functional, organism-based.
Assay [10] deals with Botryosphaeria berengeriana. Description: Antimicrobial activity against Physalospora piricola by mycelium growth rate method. The assay is classed as functional, organism-based. The essentials:
as §1

In the case of `CO/C=C(/C(=O)OC)c1ccccc1CONC(=O)c1ccc[nH]1`, the inhibition at 50 µg/mL in the assay on Alternaria solani [1] stood at 0%; in the assay with Mycosphaerella arachidis [2], 13.3%; with Fusarium [3] it was 0%; with Fusarium graminearum [4], 8.5%; in [5], 16.1%.
Consider `CO/C=C(/C(=O)OC)c1ccccc1CONC(=O)c1cc(Cl)c(Cl)[nH]1`, for which the inhibition at 50 µg/mL in the assay on Alternaria solani [1] was determined as 42.3%; in the assay with Mycosphaerella arachidis [2], 40%; in the assay with Fusarium [3], 8.3%; in the assay with Fusarium graminearum [4] it was 21.1%; in [5], 24.7%.
On to `O=C(NOCc1ccc(F)cc1)c1cc(Cl)c(Cl)[nH]1`, for which the inhibition at 50 µg/mL in the assay on Alternaria solani [1] was 30.8%; in the assay on Mycosphaerella arachidis [2], 16%; in the assay with Fusarium [3], 22.2%; in the assay with Fusarium graminearum [4] it was 19.5%; in [5] it was 18.5%.
For the compound `O=C(NOCc1ccccc1Cl)c1cc(Br)c(Br)[nH]1`, the inhibition at 50 µg/mL was determined as 19% in the assay with Alternaria solani [1]; 20% in the assay with Mycosphaerella arachidis [2]; 0% in the assay with Fusarium [3]; 13.6% with Fusarium graminearum [4]; 13.4% in assay [5].
With `C#CCOc1ccc(CONC(=O)c2[nH]c(Br)c(Br)c2Br)cc1OC`, the inhibition at 50 µg/mL amounted to 11.8% in the assay with Alternaria solani [1]; 33.3% in the assay on Mycosphaerella arachidis [2]; 22.2% with Fusarium [3]; 9.1% with Fusarium graminearum [4]; 25.8% in [5].
As to `O=C(NOCc1ccc(F)cc1)c1cc(Br)c(Br)[nH]1`, the inhibition at 50 µg/mL with Alternaria solani [1] amounted to 66.5%; with Mycosphaerella arachidis [2], 62.5%; in the assay with Fusarium [3], 58%; in the assay on Fusarium graminearum [4], 21.7%; in assay [5], 55.1%.
Turning to `NC(=O)c1ccccc1N` [ANTHRANILAMIDE], the inhibition at 50 µg/mL was 42.3% in the assay on Alternaria solani [1]; 52% with Mycosphaerella arachidis [2]; 27.8% in the assay with Fusarium [3]; 38% in the assay on Fusarium graminearum [4]; 43.2% in assay [5].
Turning to `C#CCOc1ccc(CON(C)C(=O)c2ccc[nH]2)cc1OC`, the inhibition at 50 µg/mL amounted to 13.3% in the assay with Alternaria solani [1]; 19.2% in the assay on Mycosphaerella arachidis [2]; 31.6% in the assay on Fusarium [3]; 0% in the assay with Fusarium graminearum [4]; 5.8% in assay [5].
As for `O=C(NOCc1cccc(F)c1)c1cc(Br)c(Br)[nH]1`, the inhibition at 50 µg/mL in the assay with Alternaria solani [1] stood at 61.9%; in the assay with Mycosphaerella arachidis [2], 54%; in the assay with Fusarium [3], 40.8%; in the assay with Fusarium graminearum [4] it was 4.5%; in assay [5] it was 40.9%.
With `O=C(NOCc1ccc(F)cc1)c1ccc[nH]1`, the inhibition at 50 µg/mL with Alternaria solani [1] came to 0%; with Mycosphaerella arachidis [2], 12%; in the assay on Fusarium [3], 0%; in the assay on Fusarium graminearum [4], 7%; in assay [5], 6.2%.
Turning to `C#CCOc1ccc(CONC(=O)c2ccc[nH]2)cc1OC`, the inhibition at 50 µg/mL in the assay with Alternaria solani [1] was found to be 35.3%; with Mycosphaerella arachidis [2], 20%; in the assay on Fusarium [3], 16.7%; in the assay with Fusarium graminearum [4] it was 9.1%; in [5], 100%. Moreover, the EC50 in the assay on Alternaria solani [6] is above 50 µg/mL; in the assay with Mycosphaerella arachidis [7] it was above 50 µg/mL; in the assay on Fusarium [8] it was above 50 µg/mL; with Fusarium graminearum [9] it was above 50 µg/mL; in [10] it was 4.5 µg/mL (≈ 15 µM).
On to `O=C(NOCc1ccc(Cl)nc1)c1cc(Br)c(Br)[nH]1`, for which the inhibition at 50 µg/mL in the assay with Alternaria solani [1] came out at 5.3%; in the assay with Mycosphaerella arachidis [2], 28.6%; in the assay with Fusarium [3], 23.8%; in the assay with Fusarium graminearum [4] it was 0%; in assay [5] it was 37%.
Take `C#CCOc1ccc(CONC(=O)c2cc(Cl)c(Cl)[nH]2)cc1OC`: the inhibition at 50 µg/mL was found to be 42.3% in the assay on Alternaria solani [1]; 44% with Mycosphaerella arachidis [2]; 0% in the assay with Fusarium [3]; 21.1% with Fusarium graminearum [4]; 6.2% in assay [5].
For `N#Cc1ccccc1CONC(=O)c1cc(Br)c(Br)[nH]1` the same measures were 10.5%, 14.3%, 14%, 14.7% and 14.8%.
For the compound `O=C(NOCc1ccccc1)c1cc(Br)c(Br)[nH]1`, the inhibition at 50 µg/mL in the assay with Alternaria solani [1] was 66.7%; in the assay with Mycosphaerella arachidis [2], 53.3%; in the assay with Fusarium [3], 40%; with Fusarium graminearum [4] it was 9.1%; in assay [5], 40.9%.
For the compound `O=C(NOCc1cccc(Cl)c1)c1cc(Br)c(Br)[nH]1`, the inhibition at 50 µg/mL in the assay with Alternaria solani [1] stood at 66.7%; with Mycosphaerella arachidis [2], 80%; in the assay on Fusarium [3], 47%; in the assay with Fusarium graminearum [4] it was 17.4%; in [5], 38.9%.
As for `C#CCOc1ccc(CON(C)C(=O)c2cccn2C)cc1OC`, the inhibition at 50 µg/mL with Alternaria solani [1] was 16.7%; with Mycosphaerella arachidis [2] it was 7.7%; in the assay on Fusarium [3], 31.6%; with Fusarium graminearum [4], 20%; in [5], 6%.
In the case of `COc1ccc(CONC(=O)c2cc(Br)c(Br)[nH]2)cc1OC`, the inhibition at 50 µg/mL in the assay on Alternaria solani [1] was found to be 73.3%; with Mycosphaerella arachidis [2], 60%; in the assay on Fusarium [3], 41.2%; with Fusarium graminearum [4] it was 4.6%; in [5] it was 50%.
For `O=C(NOCc1ccc(F)cc1)c1[nH]c(Br)c(Br)c1Br` the same measures were 19.2%, 28%, 8.3%, 15.5% and 18.5%.
`O=C(NOCc1ccc(Cl)c(Cl)c1)c1cc(Br)c(Br)[nH]1`: the inhibition at 50 µg/mL in the assay on Alternaria solani [1] is 40%; in the assay on Mycosphaerella arachidis [2], 43.8%; in the assay on Fusarium [3] it was 23.5%; in the assay on Fusarium graminearum [4] it was 17.4%; in assay [5], 27.8%.
For `O=C(NOCc1ccc2c(c1)OCO2)c1cc(Br)c(Br)[nH]1`, the inhibition at 50 µg/mL with Alternaria solani [1] was 31.6%; with Mycosphaerella arachidis [2] it was 75%; with Fusarium [3] it was 23.8%; in the assay on Fusarium graminearum [4], 14.7%; in assay [5], 18.5%.
`N#Cc1ccc(CONC(=O)c2cc(Br)c(Br)[nH]2)cc1`: the inhibition at 50 µg/mL is 31.6% in the assay on Alternaria solani [1]; 35% with Mycosphaerella arachidis [2]; 19% in the assay on Fusarium [3]; 20.6% in the assay on Fusarium graminearum [4]; 48.1% in assay [5].
`C#CCOc1ccc(CONC(=O)c2cc(Br)c(Br)[nH]2)cc1OC`: the inhibition at 50 µg/mL in the assay with Alternaria solani [1] was 64.9%; in the assay with Mycosphaerella arachidis [2], 56.3%; in the assay with Fusarium [3] it was 47.1%; in the assay on Fusarium graminearum [4] it was 8.7%; in assay [5] it was 90%. The EC50 with Alternaria solani [6] was 20 µg/mL (≈ 43.7 µM); in the assay on Mycosphaerella arachidis [7], 24.4 µg/mL (≈ 53.2 µM); in the assay with Fusarium [8] it was above 50 µg/mL; in the assay on Fusarium graminearum [9], above 50 µg/mL; in [10], 9.78 µg/mL (≈ 21.3 µM).
With `O=C(NOCc1ccc([N+](=O)[O-])cc1)c1cc(Br)c(Br)[nH]1`, the inhibition at 50 µg/mL was 26.7% in the assay on Alternaria solani [1]; 18.8% with Mycosphaerella arachidis [2]; 17.6% in the assay with Fusarium [3]; 13% in the assay with Fusarium graminearum [4]; 16.7% in [5].
Consider `O=C(NOCc1ccc(Br)cc1)c1cc(Br)c(Br)[nH]1`, for which the inhibition at 50 µg/mL with Alternaria solani [1] was 31.6%; in the assay on Mycosphaerella arachidis [2], 50%; in the assay on Fusarium [3], 4.8%; in the assay with Fusarium graminearum [4], 2.9%; in assay [5], 33.3%.
On to `O=C(NOCc1ccccc1F)c1cc(Br)c(Br)[nH]1`, for which the inhibition at 50 µg/mL in the assay with Alternaria solani [1] was found to be 76.2%; with Mycosphaerella arachidis [2], 50.3%; with Fusarium [3], 41.2%; with Fusarium graminearum [4], 18.2%; in assay [5], 27.3%.
In the same order, the values of `CO/C=C(/C(=O)OC)c1ccccc1CONC(=O)c1cc(Br)c(Br)[nH]1` are 52.4%, 26.7%, 6.7%, 0% and 13.6%.
For `CO/C=C(/C(=O)OC)c1ccccc1CONC(=O)c1[nH]c(Br)c(Br)c1Br`, the inhibition at 50 µg/mL in the assay with Alternaria solani [1] came to 5.9%; in the assay with Mycosphaerella arachidis [2] it was 26.7%; in the assay with Fusarium [3] it was 27.8%; with Fusarium graminearum [4] it was 13.6%; in assay [5] it was 25%.
As for `O=C(NOCc1ccc(Cl)cc1Cl)c1cc(Br)c(Br)[nH]1`, the inhibition at 50 µg/mL in the assay on Alternaria solani [1] was determined as 21.1%; in the assay on Mycosphaerella arachidis [2] it was 35.7%; with Fusarium [3], 33.3%; in the assay with Fusarium graminearum [4] it was 11.8%; in assay [5], 33.3%.
In the case of `N#Cc1cccc(CONC(=O)c2cc(Br)c(Br)[nH]2)c1`, the inhibition at 50 µg/mL in the assay with Alternaria solani [1] was 21.1%; in the assay with Mycosphaerella arachidis [2], 35.7%; in the assay with Fusarium [3], 18%; in the assay with Fusarium graminearum [4], 8.8%; in [5], 25.3%.
As for `N#Cc1c[nH]cc1-c1cccc(Cl)c1Cl` [FENPICLONIL], the inhibition at 50 µg/mL in the assay with Alternaria solani [1] came out at 100%; in the assay with Mycosphaerella arachidis [2], 100%; in the assay on Fusarium [3], 18%; with Fusarium graminearum [4], 100%; in assay [5], 100%. Also, the EC50 in the assay on Alternaria solani [6] is 0.55 µg/mL (≈ 2.32 µM); in the assay on Mycosphaerella arachidis [7], 0.38 µg/mL (≈ 1.6 µM); with Fusarium [8] it was above 50 µg/mL; with Fusarium graminearum [9], 1.71 µg/mL (≈ 7.21 µM); in assay [10] it was 0.8 µg/mL (≈ 3.37 µM).
